Reference: ChEMBL document CHEMBL1155199, “Synthesis of 6-aminomethyl derivatives of benzopyran-4-one with dual biological properties: anti-inflammatory-analgesic and antimicrobial” (Eur J Med Chem, 2009)
In brackets after ≈: the same amount, converted by molar mass.

Experiments:
Escherichia coli = test: Antibacterial activity against Escherichia coli ATCC 8739 by turbidity method; format: functional
Rattus norvegicus [1] = test: Gastrointestinal toxicity in Albino rat assessed as severity index at 60 mg/kg, po after 17 hrs relative to control; format: organism-based; design: dose 60 mg/kg, route oral; conditions: in vivo
In short: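 Rats fasted 24 h (water allowed), then dosed orally at 60 mg/kg as a suspension in 1% methyl cellulose; controls received vehicle alone. Normal diet for 17 h after dosing. Stomach mucosa examined under a magnifying glass and scored: 0.5 redness, 1.0 spot ulcers, 1.5 haemorrhagic streaks, 2.0 ulcers >3 but <5, 3.0 ulcers >5. Severity index is the group mean score minus the control mean. Data are mean ± S.E.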

Rattus norvegicus [2] = test: Antiinflammatory activity in Wistar albino rat assessed as inhibition of carrageenan-induced paw edema at 20 mg/kg, po administered 30 mins before carrageenan challenge measured after 3 hrs relative to ibuprofen; format: functional
In short: (§1)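 Wistar albino rats (180–200 g), either sex, randomized into groups of six. Dosed 20 mg/kg p.o.; controls received 0.5% CMC. 30 min later, 0.1 mL 0.1% carrageenan in sterile 0.9% NaCl injected subplantar into the right hind paw. Paw volume read by plethysmometer at 2 and 3 h. Expressed as % inhibition, mean ± SEM, ANOVA with post hoc test.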

Rattus norvegicus [3] = test: Antiinflammatory activity in Wistar albino rat assessed as inhibition of carrageenan-induced paw edema at 20 mg/kg, po administered 30 mins before carrageenan challenge measured after 2 hrs relative to ibuprofen; format: functional; in short: as §1
Penicillium citrinum = test: Antifungal activity against Penicillium citrinum NCIM 768; format: functional
In short: (§2)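 Antifungal screen against R. oryza NRRL-21498 and P. citrum NCIM-768 with fluconazole as reference. Compounds that inhibited growth of one or more organisms were taken forward to MIC determination, reported in µg/mL.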

Staphylococcus aureus = test: Antibacterial activity against Staphylococcus aureus ATCC 29737 by turbidity method; format: functional
Mus musculus = test: Analgesic activity in Swiss albino mouse assessed as protection against acetic acid-induced writhing at 20 mg/kg, po administered 1 hr before acetic acid challenge measured for 5 to 15 mins; format: functional
In short: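 Swiss albino mice (25–30 g), either sex, groups of six, habituated individually 30 min in test cage. Test agents 20 mg/kg suspended in 1.0% CMC given orally; controls received CMC only. 1 h later, 0.10 mL 1% aqueous acetic acid injected i.p. to induce writhing. Data are mean ± S.E., one-way ANOVA with post hoc test.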

Rhizopus arrhizus = test: Antifungal activity against Rhizopus oryzae NRRL 21498; format: functional; in short: as §2
Rattus norvegicus [4] = test: Effect on lipid peroxidation in Albino rat gastric mucosa assessed as malondialdehyde level per mg of protein at 60 mg/kg, po after 17 hrs relative to ibuprofen; format: ADME, organism-based; design: dose 60 mg/kg, route oral; conditions: in vivo
In short: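 Lipid peroxidation measured by the Ohkawa thiobarbituric acid–MDA colorimetric method. Tubes were heated 30 min at 80 °C in a shaking water bath, chilled 10 min in ice water, and centrifuged at 3000 rpm for 15 min. Supernatant absorbance was read at 540 nm against a blank. Results are nmol MDA/mg protein, mean ± S.E.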

COc1ccc(-c2cc(=O)c3cc(CN4CCNCC4)ccc3o2)cc1
MIC (Escherichia coli): 50 mg/L (≈ 143 µM) | Activity (Rattus norvegicus [1]): 0.4 | inhibition in vivo at 20 mg/kg (Rattus norvegicus [2]): 68.9% | inhibition in vivo at 20 mg/kg (Rattus norvegicus [3]): 39.5% | MIC (Penicillium citrinum): > 100 mg/L | MIC (Staphylococcus aureus): 50 mg/L (≈ 143 µM) | Activity (Mus musculus): 40.36% | MIC (Rhizopus arrhizus): 50 mg/L (≈ 143 µM) | Activity (Rattus norvegicus [4]): 0.599 nmol

COc1ccc(-c2cc(=O)c3cc(CNc4ccc(S(N)(=O)=O)cc4)ccc3o2)cc1
MIC (Escherichia coli): 50 mg/L (≈ 115 µM) | inhibition in vivo at 20 mg/kg (Rattus norvegicus [2]): 60.5% | inhibition in vivo at 20 mg/kg (Rattus norvegicus [3]): 25.3% | MIC (Penicillium citrinum): 25 mg/L (≈ 57.3 µM) | MIC (Staphylococcus aureus): 25 mg/L (≈ 57.3 µM) | MIC (Rhizopus arrhizus): 10 mg/L (≈ 22.9 µM)

COc1ccc(-c2cc(=O)c3cc(CNc4ccc(S(N)(=O)=O)cc4)ccc3o2)cc1OC
MIC (Escherichia coli): 10 mg/L (≈ 21.4 µM) | inhibition in vivo at 20 mg/kg (Rattus norvegicus [2]): 60.5% | inhibition in vivo at 20 mg/kg (Rattus norvegicus [3]): 27.1% | MIC (Penicillium citrinum): 10 mg/L (≈ 21.4 µM) | MIC (Staphylococcus aureus): 25 mg/L (≈ 53.6 µM) | MIC (Rhizopus arrhizus): 10 mg/L (≈ 21.4 µM)

COc1ccc(-c2cc(=O)c3cc(CN4CCOCC4)ccc3o2)cc1
MIC (Escherichia coli): 10 mg/L (≈ 28.5 µM) | Activity (Rattus norvegicus [1]): 0.2 | inhibition in vivo at 20 mg/kg (Rattus norvegicus [2]): 75.3% | inhibition in vivo at 20 mg/kg (Rattus norvegicus [3]): 62.7% | MIC (Penicillium citrinum): 10 mg/L (≈ 28.5 µM) | MIC (Staphylococcus aureus): 10 mg/L (≈ 28.5 µM) | Activity (Mus musculus): 50.8% | MIC (Rhizopus arrhizus): 10 mg/L (≈ 28.5 µM) | Activity (Rattus norvegicus [4]): 0.526 nmol

COc1ccc(-c2cc(=O)c3cc(CN(C)C)ccc3o2)cc1OC
MIC (Escherichia coli): 25 mg/L (≈ 73.7 µM) | inhibition in vivo at 20 mg/kg (Rattus norvegicus [2]): 51% | inhibition in vivo at 20 mg/kg (Rattus norvegicus [3]): 29.8% | MIC (Penicillium citrinum): 50 mg/L (≈ 147 µM) | MIC (Staphylococcus aureus): 25 mg/L (≈ 73.7 µM) | MIC (Rhizopus arrhizus): 10 mg/L (≈ 29.5 µM)

NS(=O)(=O)c1ccc(NCc2ccc3oc(-c4ccccc4Cl)cc(=O)c3c2)cc1
MIC (Escherichia coli): 50 mg/L (≈ 113 µM) | inhibition in vivo at 20 mg/kg (Rattus norvegicus [2]): 58.2% | inhibition in vivo at 20 mg/kg (Rattus norvegicus [3]): 32.2% | MIC (Penicillium citrinum): 25 mg/L (≈ 56.7 µM) | MIC (Staphylococcus aureus): 50 mg/L (≈ 113 µM) | MIC (Rhizopus arrhizus): > 100 mg/L

COc1ccc(-c2cc(=O)c3cc(CNc4ccc(C)cc4)ccc3o2)cc1OC
MIC (Escherichia coli): 50 mg/L (≈ 125 µM) | inhibition in vivo at 20 mg/kg (Rattus norvegicus [2]): 50.8% | inhibition in vivo at 20 mg/kg (Rattus norvegicus [3]): 18.7% | MIC (Penicillium citrinum): 25 mg/L (≈ 62.3 µM) | MIC (Staphylococcus aureus): 25 mg/L (≈ 62.3 µM) | MIC (Rhizopus arrhizus): 25 mg/L (≈ 62.3 µM)

O=c1cc(-c2ccccc2Cl)oc2ccc(CN3CCNCC3)cc12
MIC (Escherichia coli): > 100 mg/L | Activity (Rattus norvegicus [1]): 0.3 | inhibition in vivo at 20 mg/kg (Rattus norvegicus [2]): 73.9% | inhibition in vivo at 20 mg/kg (Rattus norvegicus [3]): 56% | MIC (Penicillium citrinum): 50 mg/L (≈ 141 µM) | MIC (Staphylococcus aureus): > 100 mg/L | Activity (Mus musculus): 48.39% | MIC (Rhizopus arrhizus): 50 mg/L (≈ 141 µM) | Activity (Rattus norvegicus [4]): 0.403 nmol

COc1ccc(-c2cc(=O)c3cc(CN(C)C)ccc3o2)cc1
MIC (Escherichia coli): 50 mg/L (≈ 162 µM) | inhibition in vivo at 20 mg/kg (Rattus norvegicus [2]): 53.1% | inhibition in vivo at 20 mg/kg (Rattus norvegicus [3]): 36% | MIC (Penicillium citrinum): 50 mg/L (≈ 162 µM) | MIC (Staphylococcus aureus): 50 mg/L (≈ 162 µM) | MIC (Rhizopus arrhizus): 10 mg/L (≈ 32.3 µM)

COc1ccc(-c2cc(=O)c3cc(CCl)ccc3o2)cc1OC
MIC (Escherichia coli): 50 mg/L (≈ 151 µM) | inhibition in vivo at 20 mg/kg (Rattus norvegicus [2]): 49.4% | inhibition in vivo at 20 mg/kg (Rattus norvegicus [3]): 33.3% | MIC (Penicillium citrinum): > 100 mg/L | MIC (Staphylococcus aureus): 10 mg/L (≈ 30.2 µM) | MIC (Rhizopus arrhizus): 10 mg/L (≈ 30.2 µM)

CN(C)Cc1ccc2oc(-c3ccccc3Cl)cc(=O)c2c1
MIC (Escherichia coli): 50 mg/L (≈ 159 µM) | inhibition in vivo at 20 mg/kg (Rattus norvegicus [2]): 54.3% | inhibition in vivo at 20 mg/kg (Rattus norvegicus [3]): 36.2% | MIC (Penicillium citrinum): > 100 mg/L | MIC (Staphylococcus aureus): > 100 mg/L | MIC (Rhizopus arrhizus): > 100 mg/L

O=c1cc(-c2ccccc2Cl)oc2ccc(CN3CCOCC3)cc12
MIC (Escherichia coli): > 100 mg/L | Activity (Rattus norvegicus [1]): 0.1 | inhibition in vivo at 20 mg/kg (Rattus norvegicus [2]): 82.5% | inhibition in vivo at 20 mg/kg (Rattus norvegicus [3]): 64.4% | MIC (Penicillium citrinum): 25 mg/L (≈ 70.3 µM) | MIC (Staphylococcus aureus): 50 mg/L (≈ 141 µM) | Activity (Mus musculus): 54.81% | MIC (Rhizopus arrhizus): 25 mg/L (≈ 70.3 µM) | Activity (Rattus norvegicus [4]): 0.352 nmol

Cc1ccc(NCc2ccc3oc(-c4ccccc4Cl)cc(=O)c3c2)cc1
MIC (Escherichia coli): > 100 mg/L | inhibition in vivo at 20 mg/kg (Rattus norvegicus [2]): 52.7% | inhibition in vivo at 20 mg/kg (Rattus norvegicus [3]): 19.8% | MIC (Penicillium citrinum): > 100 mg/L | MIC (Staphylococcus aureus): > 100 mg/L | MIC (Rhizopus arrhizus): 50 mg/L (≈ 133 µM)

COc1ccc(-c2cc(=O)c3cc(CNc4ccc(C)cc4)ccc3o2)cc1
MIC (Escherichia coli): 50 mg/L (≈ 135 µM) | inhibition in vivo at 20 mg/kg (Rattus norvegicus [2]): 51% | inhibition in vivo at 20 mg/kg (Rattus norvegicus [3]): 18.7% | MIC (Penicillium citrinum): > 100 mg/L | MIC (Staphylococcus aureus): 50 mg/L (≈ 135 µM) | MIC (Rhizopus arrhizus): 50 mg/L (≈ 135 µM)

COc1ccc(-c2cc(=O)c3cc(CN4CCNCC4)ccc3o2)cc1OC
MIC (Escherichia coli): 10 mg/L (≈ 26.3 µM) | Activity (Rattus norvegicus [1]): 0.4 | inhibition in vivo at 20 mg/kg (Rattus norvegicus [2]): 72.2% | inhibition in vivo at 20 mg/kg (Rattus norvegicus [3]): 54% | MIC (Penicillium citrinum): 50 mg/L (≈ 131 µM) | MIC (Staphylococcus aureus): 25 mg/L (≈ 65.7 µM) | Activity (Mus musculus): 45.38% | MIC (Rhizopus arrhizus): 25 mg/L (≈ 65.7 µM) | Activity (Rattus norvegicus [4]): 0.525 nmol

COc1ccc(-c2cc(=O)c3cc(CN4CCOCC4)ccc3o2)cc1OC
MIC (Escherichia coli): 10 mg/L (≈ 26.2 µM) | Activity (Rattus norvegicus [1]): 0.1 | inhibition in vivo at 20 mg/kg (Rattus norvegicus [2]): 80.9% | inhibition in vivo at 20 mg/kg (Rattus norvegicus [3]): 61.8% | MIC (Penicillium citrinum): 10 mg/L (≈ 26.2 µM) | MIC (Staphylococcus aureus): 10 mg/L (≈ 26.2 µM) | Activity (Mus musculus): 53.61% | MIC (Rhizopus arrhizus): 10 mg/L (≈ 26.2 µM) | Activity (Rattus norvegicus [4]): 0.331 nmol

COc1ccc(-c2cc(=O)c3cc(CCl)ccc3o2)cc1
MIC (Escherichia coli): 50 mg/L (≈ 166 µM) | inhibition in vivo at 20 mg/kg (Rattus norvegicus [2]): 38.7% | inhibition in vivo at 20 mg/kg (Rattus norvegicus [3]): 32.2% | MIC (Penicillium citrinum): > 100 mg/L | MIC (Staphylococcus aureus): 10 mg/L (≈ 33.3 µM) | MIC (Rhizopus arrhizus): 10 mg/L (≈ 33.3 µM)

OC(Cn1cncn1)(Cn1cncn1)c1ccc(F)cc1F [FLUCONAZOLE]
MIC (Penicillium citrinum): 6.25 mg/L (≈ 20.4 µM) | MIC (Rhizopus arrhizus): 6.25 mg/L (≈ 20.4 µM)

CC(C)Cc1ccc(C(C)C(=O)O)cc1 (stereo unspecified) [IBUPROFEN]
Activity (Rattus norvegicus [1]): 0.9 | Activity (Mus musculus): 65.06%

CCn1cc(C(=O)O)c(=O)c2cc(F)c(N3CCNCC3)cc21 [NORFLOXACIN]
MIC (Escherichia coli): 6.25 mg/L (≈ 19.6 µM) | MIC (Staphylococcus aureus): 6.25 mg/L (≈ 19.6 µM)
